In brackets after ≈: the same amount, converted by molar mass.
Experiments:
L1210 [1] = experiment: In vivo T/C (survival time treated/survival time control x 100) was determined against L1210 leukemia cells at 20 mg/Kg; type: functional, Mus musculus
Method in brief: (§1)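 B6D2 F1 mice, at least five per group, were inoculated ip on day 0 with 10^5 viable L1210 cells (25 mL/kg). Compounds were dissolved in distilled water and given ip (25 mL/kg) on days 1–4. Deaths were checked daily, with necropsy to separate tumor from toxic death. T/C×100 was median survival of treated over controls. Mice surviving over 50 days counted as cured and were excluded from the median.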

L1210 [2] = experiment: Cytotoxicity in the multiple tumor disk diffusion soft agar assay at the dose of 15 ug/disk against leukemia L1210; type: functional, Mus musculus
Method in brief: (§2)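 Soft agar disk diffusion: bottom layer 0.8% noble agar, top layer 0.47% noble agar, both in 1:1 CMRL-Fischer medium with 11% horse serum. Top layer seeded with 5×10^3 L1210 cells or 10^6 solid tumor cells (C38, PO3). Drug applied on a dried 6-mm filter-paper disk. Incubation 7-11 days. Inhibition zone measured by inverted microscope, in units (1 unit = 30 μm).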

P388 [3] = experiment: In vivo T/C (survival time treated/survival time control x 100) was determined against P388 leukemia cells at 20 mg/Kg; type: functional, Mus musculus
Method in brief: (§3)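 B6D2 F1 mice, at least five per group, were inoculated ip on day 0 with 10^6 viable P388 cells (25 mL/kg). Compounds were dissolved in distilled water and given ip (25 mL/kg) daily on days 1–4. Mortality was checked daily, with necropsy of dead animals. T/C×100 was median survival, treated versus control. Survivors beyond 50 days counted as cured and were excluded from the median.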

P388 [4] = experiment: In vitro cytotoxicity was determined against P388 leukemia cells; type: functional; conditions: Mus musculus, read-out: ID50 (the source's name)
Method in brief: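 P388 cells in exponential growth, RPMI 1640 with 2 mM glutamine, 10 μM 2-mercaptoethanol and 10% FCS, 5% CO2, 37 °C. Cells at 10^5 cells/mL. Drugs in distilled water added on day 0. Cells counted by Coulter counter after 96 h. ID50 (μg/mL, 50% inhibition of proliferation) estimated by regression of concentration/response data.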

[5] = Tested for cytotoxicity in the multiple tumor disk diffusion soft agar assay at the dose of 15 ug/disk against solid tumor C38; range is 650-675; type: functional, Mus musculus; method in brief: as §2
L1210 [6] = experiment: Tested for cytotoxicity in the multiple tumor disk diffusion soft agar assay at the dose of 15 ug/disk against leukemia L1210; range is 300-375; type: functional, Mus musculus; method in brief: as §2
P388 [7] = experiment: In vivo T/C (survival time treated/survival time control x 100) was determined against P388 leukemia cells at 10 mg/Kg; type: functional, Mus musculus; method in brief: as §3
[8] = Cytotoxicity in the multiple tumor disk diffusion soft agar assay at the dose of 15 ug/disk against solid tumor C38.; type: functional, Mus musculus; method in brief: as §2
[9] = Cytotoxicity in the multiple tumor disk diffusion soft agar assay at the dose of 15 ug/disk against solid tumor PO3; type: functional, Mus musculus; method in brief: as §2
L1210 [10] = experiment: Tested for cytotoxicity in the multiple tumor disk diffusion soft agar assay at the dose of 15 ug/disk against leukemia L1210; range is 450-600; type: functional, Mus musculus; method in brief: as §2
P388 [11] = experiment: In vivo T/C (survival time treated/survival time control x 100) was determined against P388 leukemia cells at 40 mg/Kg; type: functional, Mus musculus; method in brief: as §3
L1210 [12] = experiment: Tested for cytotoxicity in the multiple tumor disk diffusion soft agar assay at the dose of 15 ug/disk against leukemia L1210; U = 32 uM; type: functional, Mus musculus; method in brief: as §2
[13] = Tested for cytotoxicity in the multiple tumor disk diffusion soft agar assay at the dose of 15 ug/disk against solid tumor C38; U = 32 uM; type: functional, Mus musculus; method in brief: as §2
L1210 [14] = experiment: Tested for cytotoxicity in the multiple tumor disk diffusion soft agar assay at the dose of 15 ug/disk against leukemia L1210; range is 420-490; type: functional, Mus musculus; method in brief: as §2
[15] = Tested for cytotoxicity in the multiple tumor disk diffusion soft agar assay at the dose of 15 ug/disk against solid tumor C38; range is 550-600; type: functional, Mus musculus; method in brief: as §2
L1210 [16] = experiment: In vivo T/C (survival time treated/survival time control x 100) was determined against L1210 leukemia cells at 10 mg/Kg; type: functional, Mus musculus; method in brief: as §1
P388 [17] = experiment: In vivo T/C (survival time treated/survival time control x 100) was determined against P388 leukemia cells at 5.0 mg/Kg; type: functional, Mus musculus; method in brief: as §3
[18] = Tested for cytotoxicity in the multiple tumor disk diffusion soft agar assay at the dose of 15 ug/disk against solid tumor C38; type: functional, Mus musculus; method in brief: as §2
Mus musculus [19] = experiment: In vivo total number of survivors was determined against L1210 Leukemia cells out of 8 mouse at 50 day; type: functional, Leukemia cell; method in brief: as §1
[20] = Tested for the change in body weight between day 1 and 7 for murine solid tumor model 3LL early stage that is subcutaneously implanted by the intravenous treatment at the dose of 5 mg/kg in 1-4 schedule; type: functional, Mus musculus
[21] = Tested for medium tumor weight of treated /control animals x 100 (% T/C) for murine solid tumor model B16 early stage that is subcutaneously implanted by the intravenous treatment at the dose of 5 mg/kg in 1-4 schedule; type: functional, Mus musculus
Method in brief: (§4)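 sc implant of 1 mm³ tumor fragment. MA 16/C in C3H mice, B16 in C57BL/6 mice, C26 in CD2F1 mice; 10 per group. iv dosing on days 1-4 at 10 mL/kg. Mice weighed daily. Killed day 14 (C26) or day 15 (MA 16/C, B16) and tumors weighed. T/C×100 from median tumor weight, treated vs control. Body weight change taken from day 1 to 7.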

[22] = Tested for the change in body weight between day 1 and 7 for murine solid tumor model B16 early stage that is subcutaneously implanted by the intravenous treatment at the dose of 10 mg/kg in 1-4 schedule; type: functional; conditions: Mus musculus, dose 5 mg/kg, in the assay text read “5 mg/kg” for “10 mg/kg”; method in brief: as §4
[23] = Tested for medium tumor weight of treated /control animals x 100 (% T/C) for murine solid tumor model C26 early stage that is subcutaneously implanted by the intravenous treatment at the dose of 10 mg/kg in 1-4 schedule; type: functional, Mus musculus; method in brief: as §4
[24] = Tested for the change in body weight between day 1 and 7 for murine solid tumor model C26 early stage that is subcutaneously implanted by the intravenous treatment at the dose of 10 mg/kg in 1-4 schedule; type: functional, Mus musculus; method in brief: as §4
[25] = Tested for medium tumor weight of treated /control animals x 100 (% T/C) for murine solid tumor model MA 16/C early stage that is subcutaneously implanted by the intravenous treatment at the dose of 10 mg/kg in 1-4 schedule; type: functional, Mus musculus; method in brief: as §4
[26] = Tested for the change in body weight between day1 and 7 for murine solid tumor model MA 16/C early stage that is subcutaneously implanted by the intravenous treatment; type: functional, Mus musculus
Method in brief: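 Mice given sc 1 mm³ tumor fragment: C26 in CD2F1 mice, MA 16/C in C3H mice (tumors passaged in strain of origin), 10 per group. Drug given iv days 1–4 at 10 mL/kg. Animals weighed daily and watched for toxicity. Body-weight change taken from day 1 to day 7. Killed day 14 (C26) or 15 (MA 16/C).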

[27] = Tested for medium tumor weight of treated /control animals x 100 (% T/C) for murine solid tumor model 3LL early stage that is subcutaneously implanted by the intravenous treatment at the dose of 10 mg/kg in 1-4 schedule; type: functional, Mus musculus
[28] = Tested for the change in body weight between day 1 and 14 for murine solid tumor model 3LL advanced stage that is intramuscularly implanted by the intravenous treatment at the dose of 10 mg/kg in 7-10 schedule; conditions: Mus musculus
[29] = Tested for mean number of metastases of treated /control animals x 100 (% T/C) for murine solid tumor model 3LL advanced stage that is intramuscularly implanted by the intravenous treatment at the dose of 10 mg/kg in 7-10 schedule; conditions: Mus musculus
P388 [30] = experiment: In vivo T/C (survival time treated/survival time control x 100) was determined against P388 leukemia cells at 2.5 mg/Kg; type: functional, Mus musculus; method in brief: as §3
L1210 [31] = experiment: Tested for cytotoxicity in the multiple tumor disk diffusion soft agar assay at the dose of 15 ug/disk against leukemia L1210; range is 450-650; type: functional, Mus musculus; method in brief: as §2
L1210 [32] = experiment: Tested for cytotoxicity in the multiple tumor disk diffusion soft agar assay at the dose of 15 ug/disk against leukemia L1210; range is 0-450; type: functional, Mus musculus; method in brief: as §2
[33] = Tested for cytotoxicity in the multiple tumor disk diffusion soft agar assay at the dose of 15 ug/disk against solid tumor PO3; range is 350-450; type: functional, Mus musculus; method in brief: as §2
Mus musculus [34] = experiment: In vivo total number of survivors was determined against P388 leukemia cells out of 5 mouse at 50 day; type: functional; method in brief: as §3

With `CCN(CC)CCCNc1ncc(C)c2c1c1c3ccc(O)cc3ccc1n2C` the “T/C x100” value (L1210 [1]) was 129, the Cytotoxicity (L1210 [2]) was 450 U and the “T/C x100” value (P388 [3]) was 232. It also gave an IC50 (P388 [4]) of 0.025 µg/mL (≈ 0.064 µM) and a Cytotoxicity [5] of 650 U.
In the case of `CCN(CC)CCCNc1[nH]cc(C)c2nc3c(ccc4ccccc43)c1-2`, the Cytotoxicity (L1210 [6]) is reported as 300 U, the Cytotoxicity (L1210 [2]) is reported as 500 U and the “T/C x100” value (P388 [7]) is reported as 102. For the same compound, the IC50 (P388 [4]) was 0.75 µg/mL (≈ 2.08 µM), the Cytotoxicity [8] was 460 U and the Cytotoxicity [9] was 200 U.
With `CCN(CC)CCCNc1ncc(C)c2c1c1c3ccccc3ccc1n2C` the Cytotoxicity (L1210 [10]) was 450 U, the “T/C x100” value (P388 [11]) was 124 and the IC50 (P388 [4]) was 0.1 µg/mL (≈ 0.267 µM). It also gave a Cytotoxicity [8] of 520 U.
For `Cc1cnc(NCCCN(C)C)c2c3ccc4c(O)cccc4c3n(C)c12`, the Cytotoxicity (L1210 [12]) was 675 U, the “T/C x100” value (P388 [3]) was 135 and the IC50 (P388 [4]) was 0.025 µg/mL (≈ 0.069 µM). It also gave a Cytotoxicity [13] of 900 U.
In the case of `Cc1c[nH]c(NCCCN(C)C)c2c3ccc4ccccc4c3nc1-2`, the Cytotoxicity (L1210 [14]) is reported as 420 U, the Cytotoxicity (L1210 [2]) is reported as 500 U and the “T/C x100” value (P388 [7]) is reported as 115. The IC50 (P388 [4]) was 0.375 µg/mL (≈ 1.13 µM), the Cytotoxicity [15] was 550 U and the Cytotoxicity [9] was 310 U.
For `Cc1cnc(NCCCN(C)C)c2c1[nH]c1ccc3cc(O)ccc3c12` [INTOPLICINE], the “T/C x100” value (L1210 [16]) was 143, the Cytotoxicity (L1210 [2]) was 375 U and the “T/C x100” value (P388 [7]) was 270. For the same compound, the “T/C x100” value (P388 [17]) was 182, the IC50 (P388 [4]) was 0.025 µg/mL (≈ 0.0717 µM) and the Cytotoxicity [18] was 700 U. For the same compound, the Cytotoxicity [9] was 850 U, the Survivors (Mus musculus [19]) was 5 and the Change in weight [20] was -2.1 g. It also gave a T/C [21] of 28%, a Change in weight [22] of -1.1 g and a T/C [23] of 0%. For the same compound, the Change in weight [24] was -1.9 g, the T/C [25] was 2% and the Change in weight [26] was -1.7 g. For the same compound, the T/C [27] was 0%, the Change in weight [28] was -2.8 g and the T/C [29] was 34%.
In the case of `Cc1c[nH]c(NCCCN(C)C)c2c3cc(O)ccc3nc1-2`, the “T/C x100” value (P388 [30]) is reported as 130.
For `CCN(CC)CCCNc1ncc(C)c2[nH]c3ccc4cc(O)ccc4c3c12`, the “T/C x100” value (L1210 [16]) was 149, the Cytotoxicity (L1210 [31]) was 450 U and the Cytotoxicity (L1210 [2]) was 475 U. The “T/C x100” value (P388 [7]) was 215, the IC50 (P388 [4]) was 0.05 µg/mL (≈ 0.133 µM) and the Cytotoxicity [8] was 625 U. The Cytotoxicity [9] was 900 U.
For `Cc1cnc(NCCCN(C)C)c2c3c4ccc(O)cc4ccc3n(C)c12`, the “T/C x100” value (L1210 [1]) was 127, the Cytotoxicity (L1210 [32]) was 0 U and the Cytotoxicity (L1210 [2]) was 350 U. The “T/C x100” value (P388 [3]) was 243, the IC50 (P388 [4]) was 0.015 µg/mL (≈ 0.0414 µM) and the Cytotoxicity [8] was 750 U. The Cytotoxicity [33] was 350 U and the Survivors (Mus musculus [34]) was 1.

— ChEMBL document CHEMBL1124779, “Synthesis and antitumor activity of 1-[[(dialkylamino)alkyl]amino]-4-methyl-5H-pyrido[4,3-b]benzo[e]- and -benzo[g])indoles. A new class of antineoplastic agents” (1990)
